Experiments:
[1] = Inhibition of huntingtin […] expression in human GM04281 cells with 69 CAG repeats within mutant allele by Western blotting; format: functional, cell-based; conditions: in the assay text read “17 CAG repeats within wild type allele” for “69 CAG repeats within mutant allele”
How it was run: (§1)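 Patient-derived GM04281 fibroblasts carrying both wild-type and mutant HTT alleles were exposed to PNA-peptide conjugates, at 1 µM or across a concentration series. Mutant and wild-type HTT protein were measured separately by western blot and expressed relative to untreated cells. Experiments were run in triplicate.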

[2] = Ratio of IC50 for huntingtin […] expression in human GM04281 cells with 17 CAG repeats within wild type allele to huntingtin […] expression in human GM04281 cells with 69 CAG repeats within mutant allele; format: functional
[3] = Inhibition of huntingtin […] expression in human GM04281 cells with 17 CAG repeats within wild type allele by Western blotting; format: functional, cell-based; conditions: in the assay text read “69 CAG repeats within mutant allele” for “17 CAG repeats within wild type allele”; how it was run: as §1
[4] = Inhibition of huntingtin […] expression in human GM04281 cells with 69 CAG repeats within mutant allele at 0.2 to 2 uM by Western blotting; format: functional; how it was run: as §1
[5] = Inhibition of huntingtin […] expression in human GM04281 cells with 17 CAG repeats within wild type allele at >1 uM by Western blotting; format: functional; conditions: in the assay text read “69 CAG repeats within mutant allele” for “17 CAG repeats within wild type allele”; how it was run: as §1

| SMILES | IC50 [1] [µM] | Ratio IC50 [2] | IC50 [3] [µM] | inhibition (INH) [4] [%] | inhibition (INH) [5] [%] |
| --- | --- | --- | --- | --- | --- |
| Cc1cn(CC(=O)N(CCNC(=O)CN(CCNC(=O)CN(CCNC(=O)CN(CCNC(=O)CN(CCNC(=O)CN(CCNC(=O)CN(CCNC(=O)CN(CCNC(=O)CN(CCNC(=O)CN(CCNC(=O)CN(CCNC(=O)CN(CCN)C(=O)Cn2cnc3c(=O)[nH]c(N)nc32)C(=O)Cn2ccc(N)nc2=O)C(=O)Cn2cc(C)c(=O)[nH]c2=O)C(=O)Cn2cnc3c(=O)[nH]c(N)nc32)C(=O)Cn2ccc(N)nc2=O)C(=O)Cn2cc(C)c(=O)[nH]c2=O)C(=O)Cn2cnc3c(=O)[nH]c(N)nc32)C(=O)Cn2ccc(N)nc2=O)C(=O)Cn2cc(C)c(=O)[nH]c2=O)C(=O)Cn2cnc3c(=O)[nH]c(N)nc32)C(=O)Cn2ccc(N)nc2=O)CC(=O)NCCN(CC(N)=O)C(=O)Cn2cnc3c(=O)[nH]c(N)nc32)c(=O)[nH]c1=O | > 2 | >4 | 0.47 | – | – |
| Cc1cn(CC(=O)N(CCNC(=O)CN(CCNC(=O)CN(CCNC(=O)CN(CCNC(=O)CN(CCNC(=O)CN(CCNC(=O)CN(CCNC(=O)CN(CCNC(=O)CN(CCNC(=O)CN(CCNC(=O)CN(CCNC(=O)CN(CCN)C(=O)Cn2cnc3c(=O)[nH]c(N)nc32)C(=O)Cn2cc3cc(-c4c(OCCN)cccc4OCCN)[nH]c3nc2=O)C(=O)Cn2cc(C)c(=O)[nH]c2=O)C(=O)Cn2cnc3c(=O)[nH]c(N)nc32)C(=O)Cn2ccc(N)nc2=O)C(=O)Cn2cc(C)c(=O)[nH]c2=O)C(=O)Cn2cnc3c(=O)[nH]c(N)nc32)C(=O)Cn2ccc(N)nc2=O)C(=O)Cn2cc(C)c(=O)[nH]c2=O)C(=O)Cn2cnc3c(=O)[nH]c(N)nc32)C(=O)Cn2ccc(N)nc2=O)CC(=O)NCCN(CC(N)=O)C(=O)Cn2cnc3c(=O)[nH]c(N)nc32)c(=O)[nH]c1=O | 1.68 | – | 0.54 | – | – |
| Cc1cn(CC(=O)N(CCNC(=O)CN(CCNC(=O)CN(CCNC(=O)CN(CCNC(=O)CN(CCNC(=O)CN(CCNC(=O)CN(CCNC(=O)CN(CCNC(=O)CN(CCNC(=O)CN(CCNC(=O)CN(CCNC(=O)CN(CCN)C(=O)Cn2cnc3c(=O)[nH]c(N)nc32)C(=O)Cn2ccc(N)nc2=O)C(=O)Cn2cc(C)c(=O)[nH]c2=O)C(=O)Cn2cnc3c(=O)[nH]c(N)nc32)C(=O)Cn2ccc(N)nc2=O)C(=O)Cn2cc(C)c(=O)[nH]c2=O)C(=O)Cn2cnc3c(=O)[nH]c(N)nc32)C(=O)Cn2cc3cc(-c4c(OCCN)cccc4OCCN)[nH]c3nc2=O)C(=O)Cn2cc(C)c(=O)[nH]c2=O)C(=O)Cn2cnc3c(=O)[nH]c(N)nc32)C(=O)Cn2ccc(N)nc2=O)CC(=O)NCCN(CC(N)=O)C(=O)Cn2cnc3c(=O)[nH]c(N)nc32)c(=O)[nH]c1=O | 1.86 | – | 0.71 | – | – |
| Cc1cn(CC(=O)N(CCNC(=O)CN(CCNC(=O)CN(CCNC(=O)CN(CCNC(=O)CN(CCNC(=O)CN(CCNC(=O)CN(CCNC(=O)CN(CCNC(=O)CN(CCNC(=O)CN(CCNC(=O)CN(CCNC(=O)CN(CCN)C(=O)Cn2cnc3c(=O)[nH]c(N)nc32)C(=O)Cn2cc3cc(-c4c(OCCN)cccc4OCCN)[nH]c3nc2=O)C(=O)Cn2cc(C)c(=O)[nH]c2=O)C(=O)Cn2cnc3c(=O)[nH]c(N)nc32)C(=O)Cn2ccc(N)nc2=O)C(=O)Cn2cc(C)c(=O)[nH]c2=O)C(=O)Cn2cnc3c(=O)[nH]c(N)nc32)C(=O)Cn2cc3cc(-c4c(OCCN)cccc4OCCN)[nH]c3nc2=O)C(=O)Cn2cc(C)c(=O)[nH]c2=O)C(=O)Cn2cnc3c(=O)[nH]c(N)nc32)C(=O)Cn2ccc(N)nc2=O)CC(=O)NCCN(CC(N)=O)C(=O)Cn2cnc3c(=O)[nH]c(N)nc32)c(=O)[nH]c1=O | 1.3 | – | 0.58 | – | – |
| Cc1cn(CC(=O)N(CCNC(=O)CN(CCNC(=O)CN(CCNC(=O)CN(CCNC(=O)CN(CCNC(=O)CN(CCNC(=O)CN(CCNC(=O)CN(CCNC(=O)CN(CCNC(=O)CN(CCNC(=O)CN(CCNC(=O)CN(CCN)C(=O)Cn2cnc3c(=O)[nH]c(N)nc32)C(=O)Cn2cc3cc(-c4c(OCCN)cccc4OCCN)[nH]c3nc2=O)C(=O)Cn2cc(C)c(=O)[nH]c2=O)C(=O)Cn2cnc3c(=O)[nH]c(N)nc32)C(=O)Cn2cc3cc(-c4c(OCCN)cccc4OCCN)[nH]c3nc2=O)C(=O)Cn2cc(C)c(=O)[nH]c2=O)C(=O)Cn2cnc3c(=O)[nH]c(N)nc32)C(=O)Cn2cc3cc(-c4c(OCCN)cccc4OCCN)[nH]c3nc2=O)C(=O)Cn2cc(C)c(=O)[nH]c2=O)C(=O)Cn2cnc3c(=O)[nH]c(N)nc32)C(=O)Cn2ccc(N)nc2=O)CC(=O)NCCN(CC(N)=O)C(=O)Cn2cnc3c(=O)[nH]c(N)nc32)c(=O)[nH]c1=O | > 4 | – | 0.97 | <50 | >50 |
| Cc1cn(CC(=O)N(CCNC(=O)CN(CCNC(=O)CN(CCNC(=O)CN(CCNC(=O)CN(CCNC(=O)CN(CCNC(=O)CN(CCNC(=O)CN(CCNC(=O)CN(CCNC(=O)CN(CCNC(=O)CN(CCNC(=O)CN(CCN)C(=O)Cn2cnc3c(=O)[nH]c(N)nc32)C(=O)Cn2cc3cc(-c4c(OCCN)cccc4OCCN)[nH]c3nc2=O)C(=O)Cn2cc(C)c(=O)[nH]c2=O)C(=O)Cn2cnc3c(=O)[nH]c(N)nc32)C(=O)Cn2cc3cc(-c4c(OCCN)cccc4OCCN)[nH]c3nc2=O)C(=O)Cn2cc(C)c(=O)[nH]c2=O)C(=O)Cn2cnc3c(=O)[nH]c(N)nc32)C(=O)Cn2cc3cc(-c4c(OCCN)cccc4OCCN)[nH]c3nc2=O)C(=O)Cn2cc(C)c(=O)[nH]c2=O)C(=O)Cn2cnc3c(=O)[nH]c(N)nc32)C(=O)Cn2cc3cc(-c4c(OCCN)cccc4OCCN)[nH]c3nc2=O)CC(=O)NCCN(CC(N)=O)C(=O)Cn2cnc3c(=O)[nH]c(N)nc32)c(=O)[nH]c1=O | > 4 | – | 2.6 | – | – |
